E-selectin induc = E-selectin induction on HUVECs; P16581; HUVEC E-selectin immunofluorescence imaging; normalized: neutral wells 0, TNF-alpha wells 100; activation, % at 7.58 µM; hit rate 0.37% among 260,000; AID 686992;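 active = mean E-selectin-positive cell signal at least 10% of the positive control, reached in at least 60% of replicates, without over 20% cell loss; inconclusive = no rule given, readout overlaps actives, possibly toxicity-flagged; inactive = the rest, including those meeting only one limit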
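Test system: HUVEC; input: 3,000 HUVEC/well; measured by: immunofluorescence imaging; read-out: % PE-positive cells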
FGF22 binding = binders of recombinant human FGF22 by thermal shift; SYPRO orange fluorescence; percent of sucrose octasulfate shift, DMSO zero; activity (Tm shift, normalised), % at 9.99 µM; hit rate 1.5% among 340,000;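 active = mean Tm shift, scaled 0 neutral to 100 positive control, at about 1.3% or above, every replicate too, limit read from the data; inconclusive = no clear call, values can overlap the other calls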
Target sequence (Q9HCT0 whole entry, looked up): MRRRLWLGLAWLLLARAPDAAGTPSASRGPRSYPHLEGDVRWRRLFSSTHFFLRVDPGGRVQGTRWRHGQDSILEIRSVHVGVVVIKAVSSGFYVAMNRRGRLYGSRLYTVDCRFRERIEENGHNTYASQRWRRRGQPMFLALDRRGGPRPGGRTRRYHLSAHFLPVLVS
ERAP1 inh = blocks human ERAP1 aminopeptidase activity. inhibition, % at 10.7 µM. hit rate 0.15% among 340,000. recombinant ERAP1, Leu-AMC fluorescence, 60 min. AID 652197;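 active = mean replicate inhibition of at least 30%, or all replicates individually reaching that 30% level; inactive = mean below 30% and not every replicate reaching it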
DENV2 CPE = inhibitors of DENV2 cytopathic effect. hit rate 1.7% among 350,000. DENV2-infected cells, cytopathic effect rescue, plate reader. CPE inhibition, % at 9.99 µM; in the data active = CPE inhibition above about 20%, passing the limit was not always enough; inconclusive = no clear call, values can overlap the other calls; tested in BHK-21 cells
F508del corr = CFTR F508del correction in bronchial cells | CFBE cells, YFP halide quenching; stimulated with forskolin plus potentiator P3; % fluorescence drop versus neutral controls | activity (quench increase), % at 7.58 µM | hit rate 0.36% among 350,000;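 active = mean added fluorescence quench of at least 8% versus neutral control, with both replicates also reaching 8%; inconclusive = only one of the mean or replicate conditions met; inactive = mean below 8% and not both replicates reaching 8%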;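 also: cells transiently co-express mutant CFTR-F508del with the halide-sensitive YFP; corrector assay measuring rescue of mutant channel to the surface after 24 h compound exposure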
Each line names hits and unclear results; the compound was inactive in the other large screens; ! = a repeat was not active. Sampled rows, rich in hits. Any-hit rate of the full collection: about 3.7%.

CC(=O)N1[C@@H]2Cn3c(cccc3=O)[C@H]1[C@@H](C(=O)N[C@@H](C)c1ccccc1)[C@@H]2CO	none (no result: FGF22 binding)
C[C@@H]1CN([C@@H](C)CO)C(=O)c2cccc(NC(=O)Nc3ccc(F)cc3)c2O[C@H]1CN(C)Cc1ccc(C(=O)Nc2ccccc2N)cc1	none
Cc1ccccc1-c1ccc(C2[C@@H]3CN(Cc4cccnc4)C[C@H]2N3)cc1 (stereo partly drawn)	none (no result: FGF22 binding)
O=C(CN1CCN(Cc2ccccc2)CC1)NNC(=O)c1ccccc1	DENV2 CPE 26
O=[N+]([O-])c1ccc2c(c1)-c1ccccc1C2O (stereo not drawn)	ERAP1 inh 39
COc1ccccc1/C=N/NC(=O)CCn1cnc2ccccc21	FGF22 binding 44 (no result: E-selectin induc)
CC(=Nc1ccccc1O)c1sc2ccccc2c1O	F508del corr 10
O=C(Cn1cnc2ccccc21)N/N=C/c1cccnc1	FGF22 binding 43 (no result: E-selectin induc)
CC(=O)N(C)C[C@H]1Oc2ncc(-c3ccccc3F)cc2C(=O)N([C@H](C)CO)C[C@@H]1C	none
COc1ccc(S(=O)(=O)Nc2ccc3c(c2)OC[C@@H](C)N(Cc2cc(F)ccc2F)C[C@@H](C)[C@H](OC)CN(C)C3=O)cc1	none
CC(=O)c1ccc(N2CCN(C(=S)Nc3ccc(Cl)c(Cl)c3)CC2)cc1	DENV2 CPE 53 (no result: E-selectin induc, F508del corr)
C[C@@H]1CN([C@H](C)CO)C(=O)c2c(c3ccccc3n2C)-c2ccccc2CO[C@H]1CN(C)C(=O)[C@H]1CCCN1C	none (no result: FGF22 binding, ERAP1 inh, DENV2 CPE)
C[C@@H]1CN([C@@H](C)CO)C(=O)c2cc(NS(=O)(=O)c3ccccc3)ccc2O[C@@H](C)CCCCO[C@@H]1CN(C)C(=O)Nc1ccc(C(F)(F)F)cc1	none
O=C(Nc1ccccc1F)N1CCCCN2[C@H](CO)[C@H](c3ccc(-c4cccnc4)cc3)[C@H]2C1	DENV2 CPE 27
CC(=O)c1ccc(NC(=S)Nc2ccc3cn[nH]c3c2)cc1	FGF22 binding 1.8 (no result: E-selectin induc)
COc1ccc(CCn2c(NN=C(C)C)nc3c2c(=O)[nH]c(=O)n3C)cc1	F508del corr 9.8 (no result: E-selectin induc, ERAP1 inh)
O=C(Nc1cccc(O)c1)c1cnn2cccnc12	none (no result: E-selectin induc)
COc1ccc(NC(=O)Nc2ccc3c(c2)CC(=O)N([C@H](C)CO)C[C@@H](C)[C@@H](CN(C)S(=O)(=O)c2ccc(C)cc2)O3)cc1	none (no result: FGF22 binding, ERAP1 inh, DENV2 CPE)
C[C@@H]1CN([C@H](C)CO)C(=O)c2cc(-c3ccccc3F)cnc2O[C@@H]1CN(C)C(=O)C1CCC1	none
CCCNC(=O)[C@@H]1[C@@H](CO)[C@@H]2Cn3c(ccc(-c4cccc(OC)c4)c3=O)[C@@H]2N1C	none (no result: FGF22 binding)
CC(C)NC(=O)N[C@H]1C=C[C@H](CC(=O)NC2Cc3ccccc3C2)O[C@H]1CO	none (no result: ERAP1 inh)
COc1cc(/C=C2\SC(=Nc3ccc(O)cc3)NC2=O)cc(OC)c1OC	none
Cc1cc(F)ccc1C(O)c1ncc(-c2ccccc2C(F)(F)F)[nH]1 (stereo not drawn)	DENV2 CPE 60
N=c1c(C(=O)NCCN2CCOCC2)cc2c(=O)n3ccccc3nc2n1CCc1ccccc1	ERAP1 inh 50.9
COc1ccccc1-c1ccc2n(c1=O)C[C@H]1[C@H](CO)[C@@H](C(=O)NC3CCC3)N(C(=O)C3CCC3)[C@@H]21	none (no result: F508del corr)
COc1ccc(-c2cc3c(nn2)-c2ccccc2C3=O)cc1	FGF22 binding 42.9 (no result: E-selectin induc)
CCOC(=O)N1CCN=C1SCc1ccc(Cl)c(Cl)c1	E-selectin induc 118.9
O=C(O)c1ccc(Cn2cnc3sc4c(c3c2=O)CCCC4)cc1	FGF22 binding 43.2
C[C@@H]1CN([C@H](C)CO)S(=O)(=O)c2ccc(-c3cccc(C(=O)N(C)C)c3)cc2O[C@H]1CN(C)C(=O)Nc1ccc(F)cc1	DENV2 CPE 27.1!
O=C(c1ccncc1)N1C[C@H]2[C@@H](c3ccccc31)[C@H](CO)N2C(=O)c1ccccc1F	DENV2 CPE 43
COc1ccc(C2CC(c3ccccc3)=NN2S(=O)(=O)c2ccccc2)c(OC)c1 (stereo not drawn)	DENV2 CPE 22 (no result: F508del corr)
C[C@@H]1CN([C@@H](C)CO)C(=O)Cc2cc(NC(=O)CCN3CCOCC3)ccc2O[C@H]1CN(C)C(=O)Nc1ccc(F)cc1	none
C[C@H](NC(=O)C1CCN(S(=O)(=O)c2ccccc2)CC1)C(=O)NCc1ccc(F)cc1	none (no result: E-selectin induc)
COc1cc(/C=C/C(=O)OCC(=O)NCCc2ccccc2)cc(OC)c1OC	FGF22 binding 43.6 (no result: E-selectin induc)
CCCCNc1nc2c(c(=O)[nH]c(=O)n2C)n1CCCc1ccccc1	FGF22 binding 43.3
O=C(CC1CC1)Nc1ccc2c(c1)[C@@H]1C[C@@H](CC(=O)NC3CCCC3)O[C@H](CO)[C@@H]1O2	none
CC(=O)c1ccc(NC(=O)CSc2nc(C)cc(C)c2C(N)=O)cc1	FGF22 binding 42.9 (no result: E-selectin induc, F508del corr)
Cc1cccc(N2CCN(C(=S)c3ccc([N+](=O)[O-])cc3)CC2)c1	none (no result: E-selectin induc, F508del corr)
O=C(C[C@H]1C[C@H]2c3cc(NC(=O)c4ccc5c(c4)OCO5)ccc3O[C@H]2[C@H](CO)O1)NCC(F)(F)F	none
C[C@H]1CN([C@@H](C)CO)C(=O)c2cccc(NC(=O)c3ccc(-c4nccs4)cc3)c2O[C@@H]1CN(C)C(=O)NC1CCCCC1	none
Cc1ccc(S(=O)(=O)/N=S(/c2ccccc2)C(C)C)cc1 (stereo not drawn)	ERAP1 inh 46
O=C(O)C[C@@H]1C[C@@H]2c3cc(NC(=O)CC4CC4)ccc3O[C@@H]2[C@@H](CO)O1	none
CCCN(C)C[C@@H]1OCCCC[C@@H](C)Oc2ccc(NC(=O)Nc3ccc(C(F)(F)F)cc3)cc2C(=O)N([C@H](C)CO)C[C@@H]1C	DENV2 CPE 28
O=C(CSc1nc2ccccc2s1)NCc1ccc2c(c1)OCO2	none (no result: FGF22 binding, ERAP1 inh, DENV2 CPE, F508del corr)
CCCNC(=O)N1[C@H](CO)[C@H](c2ccccc2)[C@@H]1CNC(=O)c1ccccc1	DENV2 CPE 33
NC(=O)NC(CC(=O)NCCCc1ccccc1)c1ccccc1Cl (stereo not drawn)	FGF22 binding 43.5
O=C(Nc1ccccc1F)N1CCCCN2[C@H](CO)[C@@H](c3ccc(-c4cccnc4)cc3)[C@@H]2C1	none
COc1ccc(C(=O)Nc2ccc(Nc3ccccc3)cc2)cc1[N+](=O)[O-]	DENV2 CPE 40
CCOC(=O)c1c(NC(=O)CSc2ncccn2)sc2c1CC(C)(C)NC2(C)C	none
C[C@@H]1CN([C@H](C)CO)C(=O)c2cc(NC(=O)Nc3ccc(F)cc3)ccc2O[C@@H]1CN(C)S(=O)(=O)c1ccccc1	none
O=C(Nc1cccc(-n2cnnn2)c1)C1CCCN(Cc2cccc(C(F)(F)F)c2)C1 (stereo not drawn)	none
C[C@@H]1CN([C@H](C)CO)S(=O)(=O)c2ccc(-c3cccc(C#N)c3)cc2O[C@H]1CN(C)C(=O)Nc1cc(F)ccc1F	DENV2 CPE 29!
CCC(=O)Nc1ccc2c(c1)C(=O)N(C)C[C@H](OC)[C@H](C)CN(Cc1ccccc1)[C@@H](C)CO2	none
CC=Cc1ccc2n(c1=O)C[C@H]1[C@H](CO)[C@@H](C(=O)NCc3cccc(OC)c3)N[C@@H]21 (mixture of isomers)	none (no result: F508del corr)
O=C([C@@H]1N[C@@H]2c3ccc(-c4ccccc4F)c(=O)n3C[C@@H]2[C@H]1CO)N1CCCCC1	none
